Reference: article PMC12371875 (Journal of Agricultural and Food Chemistry, 2025)
Values after ≈ are worked out from the molar mass of the structure shown.

Columns and labels:
[1] = test system: rat intestinal maltase; experiment: Kinetic study of α-glucosidase inhibition; format: biochemical
Summary of the method: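 Rat intestinal α-glucosidase with test compound in phosphate buffer pH 6.9. Maltose was varied over 2–10 mM, with and without inhibitor, and the mixture was incubated at 37 °C for 10 min. […] Inhibition type came from Lineweaver–Burk plots. Ki and Ki′ came from secondary plots of slopes and intercepts versus inhibitor concentration.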

[2] = target: rat intestinal sucrase (Rattus norvegicus, UniProt P23739); experiment: Kinetic study of α-glucosidase inhibition; format: biochemical
Sequence of rat intestinal sucrase (P23739 whole entry): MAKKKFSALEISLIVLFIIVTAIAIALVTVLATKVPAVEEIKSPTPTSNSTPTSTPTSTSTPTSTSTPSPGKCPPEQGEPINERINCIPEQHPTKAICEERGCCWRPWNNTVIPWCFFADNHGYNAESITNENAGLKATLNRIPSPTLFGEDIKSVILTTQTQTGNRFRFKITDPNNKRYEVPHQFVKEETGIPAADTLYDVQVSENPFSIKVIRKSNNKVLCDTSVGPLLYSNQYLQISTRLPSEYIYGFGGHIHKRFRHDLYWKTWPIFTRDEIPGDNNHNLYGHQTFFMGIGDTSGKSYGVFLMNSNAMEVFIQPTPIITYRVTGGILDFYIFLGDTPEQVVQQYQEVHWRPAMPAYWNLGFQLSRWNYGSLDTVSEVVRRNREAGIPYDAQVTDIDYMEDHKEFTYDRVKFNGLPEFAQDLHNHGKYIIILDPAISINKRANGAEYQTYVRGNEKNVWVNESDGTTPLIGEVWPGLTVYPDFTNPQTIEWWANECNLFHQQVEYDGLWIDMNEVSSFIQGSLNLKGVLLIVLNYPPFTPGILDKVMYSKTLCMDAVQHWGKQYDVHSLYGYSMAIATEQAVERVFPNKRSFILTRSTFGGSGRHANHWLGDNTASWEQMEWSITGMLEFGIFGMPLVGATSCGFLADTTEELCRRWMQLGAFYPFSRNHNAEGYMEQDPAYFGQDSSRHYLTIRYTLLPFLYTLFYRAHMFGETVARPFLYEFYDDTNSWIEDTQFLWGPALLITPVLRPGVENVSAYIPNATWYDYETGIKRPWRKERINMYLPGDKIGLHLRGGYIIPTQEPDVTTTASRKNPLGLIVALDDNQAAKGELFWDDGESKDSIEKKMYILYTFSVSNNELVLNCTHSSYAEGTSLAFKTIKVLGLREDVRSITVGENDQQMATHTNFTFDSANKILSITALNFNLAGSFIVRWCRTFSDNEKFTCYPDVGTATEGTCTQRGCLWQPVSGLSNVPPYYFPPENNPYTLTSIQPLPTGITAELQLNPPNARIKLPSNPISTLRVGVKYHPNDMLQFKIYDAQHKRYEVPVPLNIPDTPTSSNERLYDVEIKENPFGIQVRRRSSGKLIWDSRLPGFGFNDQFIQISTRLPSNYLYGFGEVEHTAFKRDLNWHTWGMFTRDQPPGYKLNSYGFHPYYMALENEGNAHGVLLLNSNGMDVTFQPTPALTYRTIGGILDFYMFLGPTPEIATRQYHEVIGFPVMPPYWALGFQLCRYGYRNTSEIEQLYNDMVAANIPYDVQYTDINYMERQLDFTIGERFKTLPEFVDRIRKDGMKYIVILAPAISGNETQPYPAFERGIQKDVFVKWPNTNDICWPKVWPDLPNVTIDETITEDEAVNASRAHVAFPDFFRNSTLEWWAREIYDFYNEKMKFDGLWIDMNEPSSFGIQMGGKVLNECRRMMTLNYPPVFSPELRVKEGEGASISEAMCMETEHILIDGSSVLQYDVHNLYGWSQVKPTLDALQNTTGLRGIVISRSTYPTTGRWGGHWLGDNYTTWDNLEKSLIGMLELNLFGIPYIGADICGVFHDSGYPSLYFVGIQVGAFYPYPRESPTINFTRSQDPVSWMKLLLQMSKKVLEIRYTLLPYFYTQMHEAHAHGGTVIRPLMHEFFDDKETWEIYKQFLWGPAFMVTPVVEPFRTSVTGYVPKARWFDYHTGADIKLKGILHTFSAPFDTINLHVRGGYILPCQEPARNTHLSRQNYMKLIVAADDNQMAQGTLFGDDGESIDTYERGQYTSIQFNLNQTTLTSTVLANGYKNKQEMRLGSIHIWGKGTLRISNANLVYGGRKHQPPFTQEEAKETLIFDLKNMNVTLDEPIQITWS
Summary of the method: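 Test compound in phosphate buffer pH 6.9 with rat intestinal α-glucosidase. Sucrose was varied over 20–100 mM, with and without inhibitor, and incubated at 37 °C for 40 min. […] Lineweaver–Burk plots gave the inhibition type. Secondary plots of slopes and intercepts against inhibitor concentration gave Ki and Ki′.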

[3] = target: yeast α-glucosidase; conditions: ref Suttithumsatid and co-workers, 2022; cited from earlier work
[4] = dissociation constant of ESI complex, secondary plots

SMILES	Inhibition type, maltase ([1]; Lineweaver–Burk plots, maltose 2–10 mM)	Ki′, maltase [1, 4] [µM]	Inhibition type, sucrase ([2]; Lineweaver–Burk plots, sucrose 20–100 mM)	Ki′, sucrase [2, 4] [µM]	IC50, yeast α-glucosidase inhibition [3] [µg/mL]
CCCCCc1cc(O)c2c(c1)OC(C)(C)c1ccc(C)cc1-2 [Compound 15, cannabinol]	Uncompetitive	196.4	Uncompetitive	434.8	–
C=C(C)[C@@H]1CCC(C)=C[C@H]1c1c(O)cc(CCCCC)cc1O [CBD]	–	–	–	–	5.5 (≈ 17.5 µM)
